ChEMBL document CHEMBL1641423, “Novel gratisin derivatives with high antimicrobial activity and low hemolytic activity” (Bioorg Med Chem Lett, 2011)
In brackets after ≈: the same amount, converted by molar mass. Where a SMILES comes first, the peptide text is derived from it. [ ]: non-standard residue; d: D form. Orn = NCCC[C@H](N)C(=O)O

Key:
Pseudomonas aeruginosa = experiment: Antibacterial activity against Pseudomonas aeruginosa NBRC 3080 after overnight incubation by medium dilution method; format: functional
Procedure, shortened: (§1)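 MIC by medium dilution with an inoculum of 10⁶ organisms per ml. Value is the minimum inhibitory concentration.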

[1] = Cytotoxicity against human RBC assessed induction of hemolysis at […] after 30 mins microtiter plate reader analysis; format: cell-based; conditions: erythrocyte, 0.5 h
[2] = system: Staphylococcus epidermidis; experiment: Antibacterial activity against Staphylococcus epidermidis NBRC 12993 after overnight incubation by medium dilution method; format: functional; procedure, shortened: as §1
Bacillus subtilis = experiment: Antibacterial activity against Bacillus subtilis NBRC 3513 after overnight incubation by medium dilution method; format: functional; procedure, shortened: as §1
Staphylococcus aureus = experiment: Antibacterial activity against Staphylococcus aureus NBRC 12732 after overnight incubation by medium dilution method; format: functional; procedure, shortened: as §1
Escherichia coli = experiment: Antibacterial activity against Escherichia coli NBRC l2734 after overnight incubation by medium dilution method; format: functional; procedure, shortened: as §1
Priestia megaterium = experiment: Antibacterial activity against Bacillus megaterium ATCC 19213 after overnight incubation by medium dilution method; format: functional; procedure, shortened: as §1

Structure (SMILES)	MIC (Pseudomonas aeruginosa) [µg/mL]	MIC [2] [µg/mL]	MIC (Bacillus subtilis) [µg/mL]	MIC (Staphylococcus aureus) [µg/mL]	MIC (Escherichia coli) [µg/mL]	MIC (Priestia megaterium) [µg/mL]	Activity [1]
CC(C)C[C@@H]1NC(=O)[C@H](CCCN)NC(=O)[C@H](C(C)C)NC(=O)[C@@H](Cc2ccc(O)cc2)NC(=O)[C@H](C)NC(=O)[C@@H](Cc2ccccc2)NC(=O)[C@H](CC(C)C)NC(=O)[C@H](CCCN)NC(=O)[C@H](C(C)C)NC(=O)[C@@H](Cc2ccc(O)cc2)NC(=O)[C@H](C)NC(=O)[C@@H](Cc2ccccc2)NC1=O	> 100	50 (≈ 35.3 µM)	12.5 (≈ 8.83 µM)	12.5 (≈ 8.83 µM)	> 100	25 (≈ 17.7 µM)	Non-toxic
CC(C)C[C@@H]1NC(=O)[C@H](CCCN)NC(=O)[C@H](CCCCN)NC(=O)[C@@H](Cc2ccc(O)cc2)NC(=O)[C@@H]2CCCN2C(=O)[C@@H](Cc2ccccc2)NC(=O)[C@H](CC(C)C)NC(=O)[C@H](CCCN)NC(=O)[C@H](CCCCN)NC(=O)[C@@H](Cc2ccc(O)cc2)NC(=O)[C@@H]2CCCN2C(=O)[C@@H](Cc2ccccc2)NC1=O	> 100	> 100	> 100	> 100	> 100	> 100	Non-toxic
CC(C)C[C@@H]1NC(=O)[C@H](CCCN)NC(=O)[C@H](C(C)C)NC(=O)[C@@H](Cc2ccc(O)cc2)NC(=O)[C@H](CO)NC(=O)[C@@H](Cc2ccccc2)NC(=O)[C@H](CC(C)C)NC(=O)[C@H](CCCN)NC(=O)[C@H](C(C)C)NC(=O)[C@@H](Cc2ccc(O)cc2)NC(=O)[C@H](CO)NC(=O)[C@@H](Cc2ccccc2)NC1=O	> 100	50 (≈ 34.5 µM)	25 (≈ 17.3 µM)	12.5 (≈ 8.63 µM)	> 100	50 (≈ 34.5 µM)	Non-toxic
CC(C)C[C@@H]1NC(=O)[C@H](CCCN)NC(=O)[C@H](C(C)C)NC(=O)[C@@H](Cc2ccc(O)cc2)NC(=O)[C@H](CCCCN)NC(=O)[C@@H](Cc2ccccc2)NC(=O)[C@H](CC(C)C)NC(=O)[C@H](CCCN)NC(=O)[C@H](C(C)C)NC(=O)[C@@H](Cc2ccc(O)cc2)NC(=O)[C@H](CCCCN)NC(=O)[C@@H](Cc2ccccc2)NC1=O	100 (≈ 65.4 µM)	6.25 (≈ 4.09 µM)	6.25 (≈ 4.09 µM)	6.25 (≈ 4.09 µM)	25 (≈ 16.3 µM)	6.25 (≈ 4.09 µM)	Non-toxic
CC(C)C[C@@H]1NC(=O)[C@H](CCCN)NC(=O)[C@H](C(C)C)NC(=O)[C@@H](Cc2ccc(O)cc2)NC(=O)[C@H](CCCNC(=N)N)NC(=O)[C@@H](Cc2ccccc2)NC(=O)[C@H](CC(C)C)NC(=O)[C@H](CCCN)NC(=O)[C@H](C(C)C)NC(=O)[C@@H](Cc2ccc(O)cc2)NC(=O)[C@H](CCCNC(=N)N)NC(=O)[C@@H](Cc2ccccc2)NC1=O	50 (≈ 31.5 µM)	6.25 (≈ 3.94 µM)	6.25 (≈ 3.94 µM)	6.25 (≈ 3.94 µM)	12.5 (≈ 7.88 µM)	6.25 (≈ 3.94 µM)	Non-toxic

More lines, main results first:

MIC (Pseudomonas aeruginosa) [µg/mL]	MIC [2] [µg/mL]	MIC (Bacillus subtilis) [µg/mL]	MIC (Staphylococcus aureus) [µg/mL]	MIC (Escherichia coli) [µg/mL]	MIC (Priestia megaterium) [µg/mL]	Structure (SMILES)	Activity [1]
> 100	25 (≈ 17.7 µM)	12.5 (≈ 8.85 µM)	6.25 (≈ 4.43 µM)	> 100	12.5 (≈ 8.85 µM)	CC(C)C[C@@H]1NC(=O)[C@H](CCCN)NC(=O)[C@H](C)NC(=O)[C@@H](Cc2ccc(O)cc2)NC(=O)[C@@H]2CCCN2C(=O)[C@@H](Cc2ccccc2)NC(=O)[C@H](CC(C)C)NC(=O)[C@H](CCCN)NC(=O)[C@H](C)NC(=O)[C@@H](Cc2ccc(O)cc2)NC(=O)[C@@H]2CCCN2C(=O)[C@@H](Cc2ccccc2)NC1=O	Non-toxic
> 50	> 50	> 50	> 50	> 50	> 50	CC(C)C[C@@H]1NC(=O)[C@H](C)NC(=O)[C@H](C(C)C)NC(=O)[C@@H](Cc2ccc(O)cc2)NC(=O)[C@@H]2CCCN2C(=O)[C@@H](Cc2ccccc2)NC(=O)[C@H](CC(C)C)NC(=O)[C@H](C)NC(=O)[C@H](C(C)C)NC(=O)[C@@H](Cc2ccc(O)cc2)NC(=O)[C@@H]2CCCN2C(=O)[C@@H](Cc2ccccc2)NC1=O	Non-toxic
> 100	> 100	100 (≈ 72.3 µM)	100 (≈ 72.3 µM)	> 100	100 (≈ 72.3 µM)	CC(C)[C@@H]1NC(=O)[C@@H](Cc2ccc(O)cc2)NC(=O)[C@@H]2CCCN2C(=O)[C@@H](Cc2ccccc2)NC(=O)[C@H](C)NC(=O)[C@H](CCCN)NC(=O)[C@H](C(C)C)NC(=O)[C@@H](Cc2ccc(O)cc2)NC(=O)[C@@H]2CCCN2C(=O)[C@@H](Cc2ccccc2)NC(=O)[C@H](C)NC(=O)[C@H](CCCN)NC1=O	Non-toxic
> 100	> 100	> 100	> 100	> 100	> 100	CC(C)C[C@@H]1NC(=O)[C@H](CCCN)NC(=O)[C@H](C(C)C)NC(=O)[C@@H](Cc2ccc(O)cc2)NC(=O)[C@@H]2CCCN2C(=O)[C@@H](C)NC(=O)[C@H](CC(C)C)NC(=O)[C@H](CCCN)NC(=O)[C@H](C(C)C)NC(=O)[C@@H](Cc2ccc(O)cc2)NC(=O)[C@@H]2CCCN2C(=O)[C@@H](C)NC1=O	Non-toxic
> 100	25 (≈ 19.5 µM)	12.5 (≈ 9.74 µM)	12.5 (≈ 9.74 µM)	> 100	12.5 (≈ 9.74 µM)	CC(C)C[C@@H]1NC(=O)[C@H](CCCN)NC(=O)[C@H](C(C)C)NC(=O)[C@@H](C)NC(=O)[C@@H]2CCCN2C(=O)[C@@H](Cc2ccccc2)NC(=O)[C@H](CC(C)C)NC(=O)[C@H](CCCN)NC(=O)[C@H](C(C)C)NC(=O)[C@@H](C)NC(=O)[C@@H]2CCCN2C(=O)[C@@H](Cc2ccccc2)NC1=O (cyclo(L[dF]P[dA]V[Orn]L[dF]P[dA]V[Orn]))	Non-toxic
100 (≈ 68.1 µM)	12.5 (≈ 8.52 µM)	6.25 (≈ 4.26 µM)	6.25 (≈ 4.26 µM)	100 (≈ 68.1 µM)	6.25 (≈ 4.26 µM)	CC(C)C[C@@H]1NC(=O)[C@H](CCCN)NC(=O)[C@H](C(C)C)NC(=O)[C@@H](Cc2ccc(O)cc2)NC(=O)[C@@H]2CCCN2C(=O)[C@@H](Cc2ccccc2)NC(=O)[C@H](CC(C)C)NC(=O)[C@H](CCCN)NC(=O)[C@H](C(C)C)NC(=O)[C@@H](Cc2ccc(O)cc2)NC(=O)[C@@H]2CCCN2C(=O)[C@@H](Cc2ccccc2)NC1=O [GRATISIN]	Toxic
